From article PMC6868502 (Journal of natural products, 2018)
Where two headings read alike, the source gives them in different places.

What was measured:
[1] = test system: GM18453 skin fibroblast cell line (I1061T mutation on both alleles of NPC1); assay: Filipin staining of unesterified cholesterol in NPC1 mutant fibroblasts; assay type: cell-based, human; details: GM18453 cells; for concentration at which the lowest filipin area/cell is achieved: dose range 1 nM to 5 μM; for concentration giving significant rescue of cholesterol accumulation (as low as): filipin fluorescence images
[2] = test system: NPC1 protein in GM18453 fibroblasts; assay: NPC1 protein expression, Western blot after endoglycosidase H treatment; assay type: cell-based, human; details: 48 hours; for levels of the 250 kDa NPC1 isoform: SAHA 5 μM or GEX1A 50 nM
[3] = test system: NPC1 protein in GM18453 fibroblasts; assay: NPC1 protein expression, Western blot after peptide:N-glycosidase F treatment; assay type: cell-based, human; details: 48 hours
How it was run: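 NPC1-mutant GM18453 fibroblasts exposed for 48 h at 37°C, 5% CO2 to test compound (50 nM), SAHA (5 μM) or 0.1% v/v DMSO, then lysed in RIPA with protease inhibitors. Lysate (25 μg) digested with PNGase F (1000 U) in SDS, DTT and Tris-HCl pH 8, overnight (~18 h) at 37°C. Immunoblot with rabbit anti-NPC1, ECL on film. Densitometry normalised to actin, relative to DMSO; four independent experiments; SD; t-test.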

Aqueous solubility = assay type: physicochemical
Plasma protein binding = assay type: in vitro ADME
[4] = Liver microsome stability; assay type: in vitro ADME
Caco-2 cell line = assay: Caco-2 permeability; assay type: in vitro ADME
Pharmacokinetics in mice = assay type: in vivo; details: mice dosed at 2 mg/kg
[5] = test system: low-density lipoprotein (LDL) receptor; details: ref 5; cited from earlier work
histone acetylation = details: cited from earlier work
[6] = test system: GM18407 fibroblast cell line (NPC1 R404Q, M1142T); assay: Filipin staining of cholesterol accumulation in GM18407 fibroblasts; assay type: cell-based, human; details: GM18407 cells, even at high concentrations
[7] = test system: GM18453 skin fibroblast cell line (I1061T mutation on both alleles of NPC1); details: several NPC1 mutant cell lines, including GM18453; cited from earlier work
[8] = test system: GM18407 fibroblast cell line (NPC1 R404Q, M1142T); details: GM18407 cells; cited from earlier work

CO[C@H]([C@@H](C)[C@H]1O[C@]1(C)C[C@H](C)/C=C/C=C(\C)[C@H]1O[C@@H](CC(=O)O)CC[C@@H]1C)[C@@H](C)O [Compound 1, GEX1A]
effects on cell and nuclei shape (cellular toxicity) ([1]; 5 μM): detrimental effects on cell and nuclei shape | concentration at which the lowest filipin area/cell is achieved ([1]; 48 hours): 50 nM | concentration giving significant rescue of cholesterol accumulation (as low as) ([1]; 48 hours): 50 nM | expression of the 180 kDa NPC1 species ([2]; GEX1A 50 nM, vs DMSO): increases the expression of the 180 kDa species | levels of the 250 kDa NPC1 isoform ([2]; vs DMSO): did not cause a significant increase | expression of the highly glycosylated 180 kDa NPC1 isoform ([3]; GEX1A 50 nM, PNGase F experiment): clear increase | level of NPC1 protein expression including both the 250 and 120 kDa isoforms ([3]; GEX1A 50 nM, PNGase F, vs DMSO): significant increase | aqueous solubility (Aqueous solubility): exceptional aqueous solubility | plasma protein binding profile (Plasma protein binding): excellent plasma protein binding profile | stability in liver microsomes [4]: quite stable | permeability (Caco-2 cell line; Caco-2): reasonably permeable | efflux (Caco-2 cell line; Caco-2 cell line): no evidence of efflux | half-life (Pharmacokinetics in mice): long half-life | expression of the LDL receptor [5]: increased expression | effect on histone acetylation (histone acetylation; ref 5): does not affect histone acetylation | effect on histone acetylation (histone acetylation; ref 32): no effect on histone acetylation

COC(=O)C[C@H]1CC[C@H](C)[C@@H](/C(C)=C/C=C/[C@@H](C)C[C@@]2(C)O[C@@H]2[C@H](C)[C@@H](OC)[C@@H](C)O)O1 [Compound 2, Methyl 2-((2R,5S,6S)-6-((S,2E,4E)-7-((2R,3R)-3-((2R,3R,4R)-4-hydroxy-3-methoxypentan-2-yl)-2-methyloxiran-2-yl)-6-methylhepta-2,4-dien-2-yl)-5-methyltetrahydro-2H-pyran-2-yl) acetate]
concentration at which the lowest filipin area/cell is achieved ([1]; 48 hours): 50 nM | concentration giving significant rescue of cholesterol accumulation (as low as) ([1]; 48 hours): 50 nM

COC(=O)C[C@H]1CC[C@H](C)[C@@H](/C(C)=C/C=C/[C@@H](C)C[C@@]2(C)O[C@@H]2[C@H](C)[C@@H](OC)[C@@H](C)OC(C)=O)O1 [Compound 3, Methyl 2-((2R,5S,6S)-6-((S,2E,4E)-7-((2R,3R)-3-((2R,3R,4R)-4-acetoxy-3-methoxypentan-2-yl)-2-methyloxiran-2-yl)-6-methylhepta-2,4-dien-2-yl)-5-methyltetrahydro-2H-pyran-2-yl) acetate]
concentration at which the lowest filipin area/cell is achieved ([1]; 48 hours): 50 nM | concentration giving significant rescue of cholesterol accumulation (as low as) ([1]; 48 hours): 50 nM

COC(=O)C[C@H]1CC[C@H](C)[C@@H](/C(C)=C/C=C/[C@@H](C)C[C@@]2(C)O[C@@H]2[C@H](C)[C@@H](OC)C(C)=O)O1 [Compound 4, Methyl 2-((2R,5S,6S)-6-((S,2E,4E)-7-((2R,3R)-3-((2S,3R)-3-methoxy-4-oxopentan-2-yl)-2-methyloxiran-2-yl)-6-methylhepta-2,4-dien-2-yl)-5-methyltetrahydro-2H-pyran-2-yl)acetate]
cholesterol clearance compared to vehicle treatment ([1]; 50 nM, 48 hours, filipin): Some cholesterol clearance

O=C(CCCCCCC(=O)Nc1ccccc1)NO [SAHA, suberoylanilide hydroxamic acid, reference compound]
rescue of the disease phenotype (cholesterol accumulation) [6]: neither SAHA nor compounds 1 – 4 were able to effectively rescue the disease phenotype | levels of the 250 kDa NPC1 isoform ([2]; vs DMSO): increases the expression of the larger (250 kDa) isoform | increase in the levels of total NPC1 protein ([2]; SAHA 5 μM, Endo H, densitometry vs DMSO): approximately twofold | levels of the 250 kDa NPC1 isoform ([3]; SAHA 5 μM, PNGase F experiment, vs DMSO): moderate increase | reversal of cholesterol accumulation in NPC1 mutant cell lines [7]: effective in reversing cholesterol accumulation | effect on lysosomal cholesterol accumulation [8]: no effect on lysosomal cholesterol accumulation
